Data set [1] is described as follows: Equilibrium solubility of the compound in buffer at pH 6.8. Format: physicochemical. An outline of the steps:
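Equilibrium solubility measured in buffer at pH 6.8.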

Data set [2] in a line: Oral bioavailability in continuous angiotensin 2 infusion Sprague-Dawley rat model at 3 mg/kg. The format is ADME, organism-based. The following applies: in vivo. In a few lines: (§1)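 Male Sprague Dawley rats, 200–300 g. IV: 0.3 mg/1 mL/kg (free base) slow injection via jugular vein, n=2. Oral gavage at 1 mg/5 mL/kg or 3 mg/5 mL/kg in solution, n=3. Jugular catheter blood at 5 min (iv only), 0.25–8 h into EDTA; plasma after protein precipitation with acetonitrile containing internal standard, HPLC-MS; noncompartmental parameters.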

Data set [3] is described as follows: Half life in continuous angiotensin 2 infusion Sprague-Dawley rat model at 3 mg/kg, po and 1 mg/kg, iv. Format: ADME, organism-based. The note with it: in vivo.
Data set [4] can be described thus: AUC (0 to 24 hrs) in continuous angiotensin 2 infusion Sprague-Dawley rat model at 3 mg/kg, po. Format: ADME, organism-based. The arrangement: time < 24 hr, dose 3 mg/kg, route oral. The note with it: in vivo. In a few lines:
as §1

Data set [5] concerns the target T1, Cytochrome P450 11B2, mitochondrial (Rattus norvegicus, UniProt P30099).
T1 sequence (P30099 whole entry): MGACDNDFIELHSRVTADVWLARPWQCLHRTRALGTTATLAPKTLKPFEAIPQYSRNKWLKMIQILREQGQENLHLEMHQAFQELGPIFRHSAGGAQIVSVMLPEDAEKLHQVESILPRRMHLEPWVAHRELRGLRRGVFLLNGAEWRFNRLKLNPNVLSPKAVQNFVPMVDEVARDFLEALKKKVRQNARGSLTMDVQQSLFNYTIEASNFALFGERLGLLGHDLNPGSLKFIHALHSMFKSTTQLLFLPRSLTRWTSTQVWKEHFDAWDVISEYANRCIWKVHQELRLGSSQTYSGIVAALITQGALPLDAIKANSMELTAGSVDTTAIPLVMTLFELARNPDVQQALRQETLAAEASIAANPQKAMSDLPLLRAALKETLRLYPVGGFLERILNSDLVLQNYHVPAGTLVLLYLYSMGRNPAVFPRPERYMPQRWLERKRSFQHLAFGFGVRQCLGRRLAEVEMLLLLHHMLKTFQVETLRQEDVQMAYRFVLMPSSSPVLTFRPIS
Put plainly: Inhibition of recombinant rat CYP11B2 using 11-deoxycorticosterone as substrate after 2 hrs by scintillation proximity assay. A general note: Scintillation proximity formats need no separation of bound from free tracer.

Another data set relates to Plasma. Put plainly: Drug uptake in plasma of po dosed chair-trained chronically cannulated cynomolgus monkey model compound administered followed by ACTH challenge for 3 hrs measured up to 8 hrs post challenge by LC/MS/MS analysis. Format: ADME, organism-based, Macaca fascicularis. The note with it: in vivo. An outline of the steps:
(§2)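 Conscious chair-trained, chronically cannulated male cynomolgus monkeys; vascular access port via Huber needle. Baseline blood (heparin) before dosing; methylcellulose suspension po at 0.03, 0.1, 0.3 or 3 mg/kg (n=3/dose) or vehicle (n=6, same animals). ACTH(1–24) 3000 ng/kg iv 3 h post-dose; sampling 0.125–1 h post-ACTH, up to 8 h, and 23.5 and 24 h. Aldosterone and cortisol by RIA; drug by LC/MS/MS (LLOQ 0.26 nmol/L, lower values set to zero).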

Another data set concerns Cynomolgus monkey. Put plainly: Decrease in plasma cortisol level in chair-trained chronically cannulated cynomolgus monkey model measured after 24 hrs […]. The format is functional, organism-based. The following applies: Macaca fascicularis. An outline of the steps: as §2
Data set [6] can be described thus: Tmax in healthy human at 30 mg/kg, po bid. The format is ADME, organism-based. The note with it: in vivo. In a few lines:
(§3)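 Double-blind, randomized, placebo-controlled study in healthy male and female volunteers aged 18-63 on a restricted sodium/potassium diet. Oral bid doses of 30, 60, 100 or 200 mg, drug:placebo 5:2. N per dose 10–17. AUCtau, Cmax and median Tmax reported; dose-normalized values are AUCtau/dose and Cmax/dose.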

Data set [7] can be described thus: Cmax in healthy human at 200 mg/kg, po bid. The format is ADME, organism-based. The following applies: in vivo. The arrangement: dose 200 mg/kg, route oral. An outline of the steps:
as §3

In data set [8] the test system is Homo sapiens. Put plainly: Dose normalized Cmax in healthy human at 60 mg/kg, po bid. Format: ADME, organism-based. The note with it: in vivo. An outline of the steps:
as §3

In data set [9] the test system is Homo sapiens. Put plainly: Toxicity in human assessed as decrease in urinary cortisol level at 30 to 200 mg/kg, po bid measured over 24 hrs. Format: organism-based, Urine. The note with it: in vivo, in the assay text read “30 to 200 mg” for “30 to 200 mg/kg”. In a few lines:
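Healthy male and female volunteers, 18-63 years, restricted sodium/potassium diet; double-blind randomized placebo-controlled, oral 30, 60, 100 or 200 mg bid (drug:placebo 5:2).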

Data on one compound can be found in ChEMBL document CHEMBL3745671, “Discovery of N-[5-(6-Chloro-3-cyano-1-methyl-1H-indol-2-yl)-pyridin-3-ylmethyl]-ethanesulfonamide, a Cortisol-Sparing CYP11B2 Inhibitor that Lowers Aldosterone in Human Subjects” (J Med Chem, 2015).

Calls of active or inactive are those of the source. No cut-off for these calls is given here.

The compound `CCS(=O)(=O)NCc1cncc(-c2c(C#N)c3ccc(Cl)cc3n2C)c1` yielded a solubility (thermodynamic) in data set [1] of less than 5 µM. The bioavailability in data set [2] was 84%. Further, the half-life in data set [3] is 1.1 h. The compound further yielded an area under the curve AUC(0-t) at 24 h in data set [4] of 5.79 µM·h. Further, in [5], the IC50 amounted to 27.4 µM. The Drug uptake entry in the data set on Plasma is listed as “Dose-dependent effect”. Also, the result in the data set on Cynomolgus monkey was inactive. Also, the Tmax in data set [6] is 4 h. In addition, the concentration in data set [7] peaked (Cmax) at 306 ng/mL. In the data set on Homo sapiens [8], this compound had a Cmax/dose of 2.8 ng/mL. Besides, the Activity entry with Homo sapiens [9] was “Non-toxic”.

Usually thermodynamic solubility stands for solubility found after equilibrating the solid with the medium. One may read the bioavailability as the share of a dose that reaches the circulation, judged against a reference dose that is usually intravenous. One may read the half-life as how long it takes for the measured level to halve. A word on the AUC(0-t): it is exposure summed from dosing to a finite time, without extrapolation to infinity. In general, IC50 refers to the concentration at which inhibition is half-maximal. The term Tmax denotes the time at which the peak concentration occurs. What is called Cmax is the peak of the concentration-time curve.
